# Assay results as given in ChEMBL document CHEMBL4706768, “Discovery of Potent, Selective Triazolothiadiazole-Containing c-Met Inhibitors” (ACS Med Chem Lett, 2021).
# pIC50, pKi: −log10 of the molar value.
# How the values were obtained:
# [1] = biological target: T1, Hepatocyte growth factor receptor (Homo sapiens, UniProt P08581); test: Inhibition of c-Met (unknown origin) using poly Glu-Tyr as substrate preincubated for 10 mins followed by ATP addition by phosphoenolpyruvate/pyruvate kinase/lactate dehydrogenase coupled radiometric assay
# [2] = biological target: T1, Hepatocyte growth factor receptor; test: Inhibition of c-MET in human SNU-5 cells measured after 6 hrs by steady-glo luciferase reporter gene assay; type: cell-based
# [3] = biological target: cGMP-inhibited 3',5'-cyclic phosphodiesterase 3A (Homo sapiens, UniProt Q14432); test: Inhibition of recombinant human N-terminal GST/His-tagged PDE3A (669 to 1141 residues) expressed in baculovirus infected Sf9 insect cells using iFL-cAMP as substrate preincubated for 15 mins followed by substrate addition and measured after 40 mins by fluorescence assay
# Homo sapiens = species: Homo sapiens; test: Selectivity ratio of IC50 for inhibition of recombinant human N-terminal GST/His-tagged PDE3A (669 to 1141 residues) expressed in baculovirus infected Sf9 insect cells to IC50 for inhibition of c-MET in human SNU-5 cells
# [4] = Stability in human liver microsomes after 30 mins
# [5] = Stability in rat liver microsomes after 30 mins
# [6] = Unbound intrinsic clearance in human hepatocytes assessed per million cells; type: ADME, cell-based, Hepatocyte
# [7] = Unbound intrinsic clearance in mouse hepatocytes assessed per million cells; type: ADME, cell-based, Hepatocyte
# [8] = Stability in rat hepatocytes after 30 mins; type: ADME, cell-based, Hepatocyte; conditions: read-out: Stabilty
# [9] = Clearance in rat at 1 mg/kg, iv; type: ADME, organism-based; conditions: in vivo
# [10] = Half life in rat at 1 mg/kg, iv; type: ADME, organism-based; conditions: in vivo
# [11] = Clearance in rat at 0.9 mg/kg, iv; type: ADME, organism-based; conditions: in vivo
# Summary of the method: (§1)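 Rats received IV 0.9 mpk or PO 2.6 mpk, the oral dose formulated in 0.5% MC/0.1% Tween 80. PK parameters were derived from the IV and PO dosing arms.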
# [12] = Volume of distribution at steady state in rat at 0.9 mg/kg, iv; type: ADME, organism-based; conditions: in vivo, read-out: Vdss; summary of the method: as §1
# [13] = Half life in rat at 0.9 mg/kg, iv; type: ADME, organism-based; conditions: in vivo; summary of the method: as §1
# [14] = Cmax in rat at 2.6 mg/kg, po; type: ADME, organism-based; design: route oral, dose 2.6 mg/kg; conditions: in vivo; summary of the method: as §1
# [15] = AUC in rat at 2.6 mg/kg, po; type: ADME, organism-based; design: dose 2.6 mg/kg; conditions: in vivo; summary of the method: as §1
# [16] = Oral bioavailability in rat at 2.6 mg/kg; type: ADME, organism-based; conditions: in vivo; summary of the method: as §1
# [17] = Clearance in mouse at 0.8 mg/kg, iv; type: ADME, organism-based; conditions: in vivo
# Summary of the method: (§2)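 Mice received IV 0.8 mpk or PO 13 mpk, the oral dose in 0.5% MC/0.1% Tween 80 vehicle. Parameters came from the respective IV or PO dosing.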
# [18] = Volume of distribution at steady state in mouse at 0.8 mg/kg, iv; type: ADME, organism-based; conditions: in vivo, read-out: Vdss; summary of the method: as §2
# [19] = Half life in mouse at 0.8 mg/kg, iv; type: ADME, organism-based; conditions: in vivo; summary of the method: as §2
# [20] = Cmax in mouse at 13 mg/kg, po; type: ADME, organism-based; design: route oral, dose 13 mg/kg; conditions: in vivo; summary of the method: as §2
# [21] = AUC in mouse at 13 mg/kg, po; type: ADME, organism-based; design: dose 13 mg/kg; conditions: in vivo; summary of the method: as §2
# [22] = Oral bioavailability in mouse at 13 mg/kg; type: ADME, organism-based; conditions: in vivo; summary of the method: as §2
# [23] = Clearance in dog at 0.8 mg/kg, iv; type: ADME, organism-based, Canis lupus familiaris; conditions: in vivo
# Summary of the method: (§3)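 For dogs, dosing was IV 0.8 mpk or PO 12 mpk, the oral formulation being 30% PG/10% Solutol/1% HPMC-AS. IV and PO parameters were obtained from the corresponding arms.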
# [24] = Volume of distribution at steady state in dog at 0.8 mg/kg, iv; type: ADME, organism-based, Canis lupus familiaris; conditions: in vivo, read-out: Vdss; summary of the method: as §3
# [25] = Half life in dog at 0.8 mg/kg, iv; type: ADME, organism-based, Canis lupus familiaris; conditions: in vivo; summary of the method: as §3
# [26] = Cmax in dog at 12 mg/kg, po; type: ADME, organism-based, Canis lupus familiaris; design: route oral, dose 12 mg/kg; conditions: in vivo; summary of the method: as §3
# [27] = AUC in dog at 12 mg/kg, po; type: ADME, organism-based, Canis lupus familiaris; design: dose 12 mg/kg; conditions: in vivo; summary of the method: as §3
# [28] = Oral bioavailability in dog at 12 mg/kg; type: ADME, organism-based, Canis lupus familiaris; conditions: in vivo; summary of the method: as §3
# [29] = Clearance in monkey at 0.9 mg/kg, iv; type: ADME, organism-based, Macaca mulatta; conditions: rhesus monkey, in vivo
# [30] = Volume of distribution at steady state in monkey at 0.9 mg/kg, iv; type: ADME, organism-based, Macaca mulatta; conditions: rhesus monkey, in vivo, read-out: Vdss
# [31] = Half life in monkey at 0.9 mg/kg, iv; type: ADME, organism-based, Macaca mulatta; conditions: rhesus monkey, in vivo
# SNU-5 [32] = test: Antitumor activity against human SNU-5 cells xenografted in SCID mouse assessed as tumor regression measured 38 days post tumor implantation; type: functional
# Summary of the method: (§4)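 SCID mice carrying SNU-5 tumors were dosed at 3, 10 or 30 mpk. Tumor growth was compared with untreated controls as T/C. Body weight was followed through the dosing regimen.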
# SNU-5 [33] = test: Antitumor activity against human SNU-5 cells xenografted in SCID mouse assessed as tumor regression at 30 mg/kg qd measured 38 days post tumor implantation relative to control; type: functional; summary of the method: as §4
# SNU-5 [34] = test: Antitumor activity against human SNU-5 cells xenografted in SCID mouse assessed as tumor growth at 3 mg/kg qd measured 38 days post tumor implantation relative to control; type: functional; summary of the method: as §4
# SNU-5 [35] = test: Antitumor activity against human SNU-5 cells xenografted in SCID mouse assessed as tumor growth at 10 mg/kg qd measured 38 days post tumor implantation relative to control; type: functional; summary of the method: as §4
# [36] = Toxicity in human SNU-5 cells xenografted SCID mouse assessed as body weight loss at 30 mg/kg qd; type: organism-based; conditions: in vivo; summary of the method: as §4
# T1 sequence (P08581 whole entry): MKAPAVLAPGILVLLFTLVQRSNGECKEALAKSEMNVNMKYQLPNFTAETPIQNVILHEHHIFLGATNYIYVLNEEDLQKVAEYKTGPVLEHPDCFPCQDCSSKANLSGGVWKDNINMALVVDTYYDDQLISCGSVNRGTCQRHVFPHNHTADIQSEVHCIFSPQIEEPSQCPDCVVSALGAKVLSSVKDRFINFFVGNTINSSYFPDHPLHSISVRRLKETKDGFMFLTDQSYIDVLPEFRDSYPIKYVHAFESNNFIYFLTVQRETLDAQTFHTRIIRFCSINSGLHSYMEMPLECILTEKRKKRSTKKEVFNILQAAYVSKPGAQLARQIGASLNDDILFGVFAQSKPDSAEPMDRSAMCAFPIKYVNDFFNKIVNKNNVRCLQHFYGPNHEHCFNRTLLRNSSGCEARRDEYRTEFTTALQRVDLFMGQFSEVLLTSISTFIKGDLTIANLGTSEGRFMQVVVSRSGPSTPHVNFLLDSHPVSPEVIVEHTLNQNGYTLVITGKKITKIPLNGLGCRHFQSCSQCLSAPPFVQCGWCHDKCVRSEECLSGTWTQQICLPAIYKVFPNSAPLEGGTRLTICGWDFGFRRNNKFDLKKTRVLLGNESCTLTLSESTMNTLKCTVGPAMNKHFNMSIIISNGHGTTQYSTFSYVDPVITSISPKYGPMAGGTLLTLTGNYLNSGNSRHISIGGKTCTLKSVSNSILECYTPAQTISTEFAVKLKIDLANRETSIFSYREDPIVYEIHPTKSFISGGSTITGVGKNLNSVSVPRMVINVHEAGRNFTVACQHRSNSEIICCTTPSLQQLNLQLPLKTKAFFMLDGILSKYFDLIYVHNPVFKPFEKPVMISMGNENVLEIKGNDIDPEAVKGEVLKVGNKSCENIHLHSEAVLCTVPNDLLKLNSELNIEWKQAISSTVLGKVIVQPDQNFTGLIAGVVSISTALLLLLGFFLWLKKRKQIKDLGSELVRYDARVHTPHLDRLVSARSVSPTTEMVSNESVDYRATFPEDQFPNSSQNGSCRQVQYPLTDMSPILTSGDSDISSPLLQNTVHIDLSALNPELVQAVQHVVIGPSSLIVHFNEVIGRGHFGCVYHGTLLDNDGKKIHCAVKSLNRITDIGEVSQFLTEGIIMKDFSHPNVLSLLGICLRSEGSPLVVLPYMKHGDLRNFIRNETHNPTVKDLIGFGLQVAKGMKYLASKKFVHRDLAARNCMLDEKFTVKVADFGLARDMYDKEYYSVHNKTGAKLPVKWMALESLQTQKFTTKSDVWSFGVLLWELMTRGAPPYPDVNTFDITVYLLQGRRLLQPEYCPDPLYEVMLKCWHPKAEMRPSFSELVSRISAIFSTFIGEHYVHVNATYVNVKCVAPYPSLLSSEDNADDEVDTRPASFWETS
# Sequence of cGMP-inhibited 3',5'-cyclic phosphodiesterase 3A (Q14432 whole entry, the tested form may be a part): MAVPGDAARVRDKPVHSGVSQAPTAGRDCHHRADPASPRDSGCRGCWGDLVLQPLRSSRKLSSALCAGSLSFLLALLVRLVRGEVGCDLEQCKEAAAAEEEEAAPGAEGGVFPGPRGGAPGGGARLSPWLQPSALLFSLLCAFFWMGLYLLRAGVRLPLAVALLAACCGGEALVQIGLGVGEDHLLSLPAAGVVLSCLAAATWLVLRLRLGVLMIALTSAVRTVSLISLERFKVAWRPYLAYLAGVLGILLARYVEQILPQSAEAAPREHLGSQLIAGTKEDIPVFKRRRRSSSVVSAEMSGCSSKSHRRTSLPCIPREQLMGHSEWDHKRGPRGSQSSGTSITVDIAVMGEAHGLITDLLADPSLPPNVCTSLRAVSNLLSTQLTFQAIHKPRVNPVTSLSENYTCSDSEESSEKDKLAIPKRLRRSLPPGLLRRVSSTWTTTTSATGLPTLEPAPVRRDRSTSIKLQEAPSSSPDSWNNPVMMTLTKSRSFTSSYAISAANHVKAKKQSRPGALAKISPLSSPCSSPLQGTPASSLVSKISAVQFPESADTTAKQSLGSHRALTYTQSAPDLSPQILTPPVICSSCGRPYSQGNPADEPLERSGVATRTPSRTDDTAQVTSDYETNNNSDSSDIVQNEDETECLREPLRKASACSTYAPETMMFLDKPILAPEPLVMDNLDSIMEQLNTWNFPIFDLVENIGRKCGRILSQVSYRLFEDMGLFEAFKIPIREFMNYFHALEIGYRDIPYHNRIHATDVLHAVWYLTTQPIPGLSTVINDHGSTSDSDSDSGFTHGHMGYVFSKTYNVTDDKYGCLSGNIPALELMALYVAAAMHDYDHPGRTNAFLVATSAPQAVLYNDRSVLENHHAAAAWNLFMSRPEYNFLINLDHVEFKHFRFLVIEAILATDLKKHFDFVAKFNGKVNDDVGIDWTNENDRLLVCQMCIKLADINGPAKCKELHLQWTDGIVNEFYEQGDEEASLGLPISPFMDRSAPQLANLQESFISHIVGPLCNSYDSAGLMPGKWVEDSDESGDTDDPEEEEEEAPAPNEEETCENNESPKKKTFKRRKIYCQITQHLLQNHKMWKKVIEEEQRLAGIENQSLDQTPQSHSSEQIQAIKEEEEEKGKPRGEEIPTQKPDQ
smiles,measurement,setting,value
C[C@@H](c1ccc2ncccc2c1)c1nnc2sc(Nc3cnn(C)c3)nn12,pKi,[1],7.70
same,pIC50,[2],8.30
same,pIC50,[3],5.52
same,Ratio IC50,Homo sapiens,600
Oc1ccc(Cc2nnc3ccc(-c4ccc(F)cc4)nn23)cc1,remaining at 0.5 h,[4],50%
same,remaining at 0.5 h,[5],32%
CC(c1ccc2ncccc2c1)c1nnc2sc(-c3cnn(C)c3)nn12 (racemic),pKi,[1],7.30
same,pIC50,[2],7.52
same,CL free,[6],3.2 µL/min
same,CL free,[7],7.4 µL/min
Cc1nn(C)cc1-c1nn2c([C@@H](C)c3ccc4ncccc4c3)nnc2s1,pIC50,[2],8.52
same,pIC50,[3],7.00
same,Ratio IC50,Homo sapiens,33
Oc1ccc(Cc2nnc3sc(Nc4cccc(Cl)c4)nn23)cc1Cl,remaining at 0.5 h,[8],63%
Cn1cc(-c2nn3c(Cc4ccc5ncccc5c4)nnc3s2)cn1,CL free,[6],4.8 µL/min
same,CL free,[7],6.2 µL/min
same,clearance,[9],24.5 mL/min/kg
same,half-life,[10],1.1 h
Clc1cccc(Nc2nn3c(Cc4ccc5c(c4)OCO5)nnc3s2)c1,remaining at 0.5 h,[8],64%
Oc1ccc(Cc2nnc3n2N=C(c2ccc(F)cc2)CS3)cc1,remaining at 0.5 h,[4],73%
same,remaining at 0.5 h,[5],2.6%
Cc1nn(C)cc1-c1nn2c([C@H](C)c3ccc4ncccc4c3)nnc2s1,pIC50,[2],8.52
same,pIC50,[3],6.70
same,Ratio IC50,Homo sapiens,67
Oc1cccc(Cc2nnc3sc(Nc4cccc(Cl)c4)nn23)c1,remaining at 0.5 h,[8],55%
Cn1cc(Nc2nn3c(C(F)(F)c4ccc5ncccc5c4)nnc3s2)cn1,pKi,[1],7.68
same,pIC50,[2],8.40
same,pIC50,[3],5.09
same,Ratio IC50,Homo sapiens,2020
same,clearance,[11],25 mL/min/kg
same,Vd,[12],0.7 L/kg
same,half-life,[13],1.4 h
same,Cmax,[14],150 ng/mL
same,AUC,[15],0.6 µg/h/mL
same,bioavailability,[16],29%
same,clearance,[17],21 mL/min/kg
same,Vd,[18],1 L/kg
same,half-life,[19],1.8 h
same,Cmax,[20],4800 ng/mL
same,AUC,[21],16 µg/h/mL
same,bioavailability,[22],100%
same,clearance,[23],14 mL/min/kg
same,Vd,[24],1.6 L/kg
same,half-life,[25],3.6 h
same,Cmax,[26],1300 ng/mL
same,AUC,[27],9.9 µg/h/mL
same,bioavailability,[28],66%
same,clearance,[29],23 mL/min/kg
same,Vd,[30],1.2 L/kg
same,half-life,[31],2 h
same,Activity,SNU-5 [32],Dose-dependent effect
same,Activity,SNU-5 [33],-23.9%
same,T/C,SNU-5 [34],16.6%
same,T/C,SNU-5 [35],54.2%
same,Activity,[36],Non-Toxic
Clc1cccc(Nc2nn3c(Cc4ccc5ncccc5c4)nnc3s2)c1,remaining at 0.5 h,[8],45%
Clc1cccc(Nc2nn3c(Cn4ccc5ncccc54)nnc3s2)c1,remaining at 0.5 h,[8],60%
Oc1ccc(Cn2cnc3ncc(-c4ccc(F)cc4)nc32)cc1,remaining at 0.5 h,[4],51%
same,remaining at 0.5 h,[5],56%
C[C@H](c1ccc2ncccc2c1)c1nnc2sc(-c3cnn(C)c3)nn12,pKi,[1],6.62
same,pIC50,[2],7.08
same,pIC50,[3],5.10
same,CL free,[6],5.8 µL/min
same,CL free,[7],7 µL/min
same,Ratio IC50,Homo sapiens,95
Oc1ccc(Cc2nnc3sc(Nc4ccccc4)nn23)cc1,remaining at 0.5 h,[4],68%
same,remaining at 0.5 h,[5],40%
Oc1ccc(Cc2nnc3sc(Nc4cccc(Cl)c4)nn23)cc1F,remaining at 0.5 h,[8],56%
